Activity calls are given as the source filed them. The rule behind the calls is not given here.
Tested on: not listed separately
Assay: Permeability of the compound
Type: ADME
Settings: not told; read-out: permeability

Papp [×10⁻⁶ cm/s]	Compound
17	CSc1nc2ccccn2c(=N)c1S(=O)(=O)c1ccccc1

Tested on: not listed separately
Assay: Half life in human liver microsomes at 0.5 uM in presence of NADPH
Type: ADME
Settings: not given
Outline: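 Test compound incubated with human liver microsomes (1 mg/ml) plus NADPH (1 mM) for 0–45 min. Reactions were stopped and parent remaining in supernatant was quantified by LC–MS/MS. T1/2 was taken from the plot of % remaining versus time. Omeprazole was run as a reference control.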

half-life at 0.5 µM [min]	Compound
43	CSc1nc2ccccn2/c(=N\C(C)=O)c1S(=O)(=O)c1ccccc1
3.1	CSc1nc2ccccn2c(=N)c1S(=O)(=O)c1ccc(Cl)c(Cl)c1
4.1	CSc1nc2ccccn2c(=N)c1S(=O)(=O)c1cc(C)c(Cl)cc1C
3.9	CSc1nc2ccccn2c(=N)c1S(=O)(=O)c1ccc(C(C)(C)C)cc1
26	COc1ccc2[nH]c([S+]([O-])Cc3ncc(C)c(OC)c3C)nc2c1 (stereo unspecified) [OMEPRAZOLE]
3.1	CSc1nc2ccccn2c(=N)c1S(=O)(=O)c1ccc(F)cc1
7.5	CSc1nc2ccc(Br)cn2c(=N)c1S(=O)(=O)c1ccccc1
5.5	CSc1nc2c(Cc3ccccc3)cccn2c(=N)c1S(=O)(=O)c1ccccc1
13.7	COc1nc2ccccn2c(=N)c1S(=O)(=O)c1ccccc1
7.2	CNc1nc2ccccn2c(=N)c1S(=O)(=O)c1ccccc1
7.9	CSc1nc2c3ccccc3ccn2c(=N)c1S(=O)(=O)c1ccccc1
2.8	C/N=c1/c(S(=O)(=O)c2ccccc2)c(SC)nc2ccccn12
2.8	CSc1nc2ccccn2c(=N)c1S(=O)(=O)c1ccc(OC(F)(F)F)cc1
5.2	CSc1nc2ccccn2c(=N)c1S(=O)(=O)c1ccccc1
40	CSc1nc2ccccn2c(=O)c1S(=O)(=O)c1ccccc1

Tested on: not listed separately
Assay: Ratio of drug level in brain to plasma in rat at 10 mg/kg, ip
Type: ADME, organism-based
Set-up: dose 10 mg/kg, route intraperitoneal
Settings: read-out: BPR
Outline: (§1)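 Rats received a single intraperitoneal dose of 10 mg/kg. Brain and plasma drug levels were measured 30 minutes post-dose, and the brain/plasma ratio was derived from them.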

Kp	Compound
1.2	CSc1nc2ccccn2c(=N)c1S(=O)(=O)c1ccccc1

Tested on: not listed separately
Assay: Oral bioavailability in rat
Type: ADME, organism-based
Settings: in vivo

bioavailability [%]	Compound
< 1	CSc1nc2ccccn2c(=N)c1S(=O)(=O)c1ccccc1

Tested on: Brain
Assay: Drug uptake in rat brain at 10 mg/kg, ip
Type: ADME, organism-based
Set-up: dose 10 mg/kg, route intraperitoneal
Settings: in vivo, read-out: Drug uptake
Outline: as §1

concentration [nM]	Compound
1900	CSc1nc2ccccn2c(=N)c1S(=O)(=O)c1ccccc1

Molecular target: T1, 5-hydroxytryptamine receptor 6 (Homo sapiens, UniProt P50406)
T1 sequence (P50406 whole entry): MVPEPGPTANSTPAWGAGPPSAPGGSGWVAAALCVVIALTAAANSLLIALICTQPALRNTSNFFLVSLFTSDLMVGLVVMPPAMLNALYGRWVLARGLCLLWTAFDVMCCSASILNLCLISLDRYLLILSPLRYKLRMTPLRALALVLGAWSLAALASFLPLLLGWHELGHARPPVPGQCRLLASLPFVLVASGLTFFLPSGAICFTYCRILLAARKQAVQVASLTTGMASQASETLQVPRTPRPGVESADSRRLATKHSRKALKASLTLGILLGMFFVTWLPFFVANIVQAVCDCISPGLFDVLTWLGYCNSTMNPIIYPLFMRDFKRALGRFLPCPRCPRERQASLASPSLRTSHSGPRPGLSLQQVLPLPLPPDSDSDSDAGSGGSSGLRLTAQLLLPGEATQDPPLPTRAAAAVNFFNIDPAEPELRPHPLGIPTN
Assay: Antagonist activity at human cloned 5-HT6 receptor expressed in HeLa cells assessed as inhibition of 5-HT-stimulated conversion of [alpha-33P]ATP to [33P]cAMP
Type: functional, cell-based
Settings: not given

antagonist activity (active/inactive call)	Compound
Active	CCCc1ccn2c(=N)c(S(=O)(=O)c3ccccc3)c(SC)nc2c1
Active	CSc1nc2ccccn2/c(=N\C(C)=O)c1S(=O)(=O)c1ccccc1
Active	CSc1nc2ccccn2c(=N)c1S(=O)(=O)c1ccc2ccccc2c1
Active	N=c1c(S(=O)(=O)c2ccccc2)c(NCCO)nc2ccccn12
Active	CSc1nc2ccc(C)cn2c(=N)c1S(=O)(=O)c1ccccc1
Active	CSc1nc2c(Br)cc(C)cn2c(=N)c1S(=O)(=O)c1ccccc1
Active	CSc1nc2ccccn2c(=N)c1S(=O)(=O)c1ccc(Cl)c(Cl)c1
Active	CSc1nc2ccccn2c(=N)c1S(=O)(=O)c1ccccc1Cl
Active	CSc1nc2ccccn2c(=N)c1S(=O)(=O)c1cc(C)c(Cl)cc1C
Active	CSc1nc2ccccn2c(=N)c1S(=O)(=O)c1ccc(C(C)(C)C)cc1
Active	CSc1nc2c3ncccc3ccn2c(=N)c1S(=O)(=O)c1ccccc1
Active	CSc1nc2c(C)cc(Br)cn2c(=N)c1S(=O)(=O)c1ccccc1
Active	CSc1nc2ccccn2c(=N)c1S(=O)(=O)c1ccc(F)cc1
Active	CSc1nc2ccc(Br)cn2c(=N)c1S(=O)(=O)c1ccccc1
Active	CSc1nc2ccc(C(N)=O)cn2c(=N)c1S(=O)(=O)c1ccccc1
Active	CSc1nc2ccc(Cl)cn2c(=N)c1S(=O)(=O)c1ccccc1
Active	CSc1nc2cc(C)ccn2c(=N)c1S(=O)(=O)c1ccccc1

antagonist activity (active/inactive call)	Compound
Active	CSc1nc2ccc(F)cn2c(=N)c1S(=O)(=O)c1ccccc1
Active	CSc1nc2c(Cc3ccccc3)cccn2c(=N)c1S(=O)(=O)c1ccccc1
Active	CCOc1nc2ccccn2c(=N)c1S(=O)(=O)c1ccccc1
Active	CSc1nc2c(C)cc(Cc3ccccc3)cn2c(=N)c1S(=O)(=O)c1ccccc1
Active	COc1nc2ccccn2c(=N)c1S(=O)(=O)c1ccccc1
Active	CCNc1nc2ccccn2c(=N)c1S(=O)(=O)c1ccccc1
Active	CCc1ccn2c(=N)c(S(=O)(=O)c3ccccc3)c(SC)nc2c1
Active	COC(=O)c1ccc2nc(SC)c(S(=O)(=O)c3ccccc3)c(=N)n2c1
Active	CSc1nc2c(C)cccn2c(=N)c1S(=O)(=O)c1ccccc1
Active	CNc1nc2ccccn2c(=N)c1S(=O)(=O)c1ccccc1
Active	CSc1nc2c3ccccc3ccn2c(=N)c1S(=O)(=O)c1ccccc1
Active	Cc1ccc(Nc2nc3ccc(C)cn3c(=N)c2S(=O)(=O)c2ccccc2)nc1
Active	C[S+]([O-])c1nc2ccccn2c(=N)c1S(=O)(=O)c1ccccc1 (stereo unspecified)
Active	C/N=c1/c(S(=O)(=O)c2ccccc2)c(SC)nc2ccccn12
Active	CSc1nc2ccccn2c(=N)c1S(=O)(=O)c1ccc(OC(F)(F)F)cc1
Active	CSc1nc2ccccn2c(=N)c1S(=O)(=O)c1ccccc1
Active	CSc1nc2ccccn2c(=O)c1S(=O)(=O)c1ccccc1

Molecular target: T1, 5-hydroxytryptamine receptor 6
Assay: Displacement of [3H]LSD from human cloned 5-HT6 receptor expressed in HeLa cells
Type: cell-based
Settings: not given

IC50 [nM]	Compound
700	CCCc1ccn2c(=N)c(S(=O)(=O)c3ccccc3)c(SC)nc2c1
83	CSc1nc2ccccn2/c(=N\C(C)=O)c1S(=O)(=O)c1ccccc1
59	CSc1nc2ccccn2c(=N)c1S(=O)(=O)c1ccc2ccccc2c1
42	N=c1c(S(=O)(=O)c2ccccc2)c(NCCO)nc2ccccn12
1.3	CSc1nc2ccc(C)cn2c(=N)c1S(=O)(=O)c1ccccc1
126	CSc1nc2c(Br)cc(C)cn2c(=N)c1S(=O)(=O)c1ccccc1
18	CSc1nc2ccccn2c(=N)c1S(=O)(=O)c1ccc(Cl)c(Cl)c1
11	CSc1nc2ccccn2c(=N)c1S(=O)(=O)c1ccccc1Cl
50	CSc1nc2ccccn2c(=N)c1S(=O)(=O)c1cc(C)c(Cl)cc1C
65	CSc1nc2ccccn2c(=N)c1S(=O)(=O)c1ccc(C(C)(C)C)cc1
57	CSc1nc2c3ncccc3ccn2c(=N)c1S(=O)(=O)c1ccccc1
12	CSc1nc2c(C)cc(Br)cn2c(=N)c1S(=O)(=O)c1ccccc1
22	CSc1nc2ccccn2c(=N)c1S(=O)(=O)c1ccc(F)cc1
56	CSc1nc2ccc(Br)cn2c(=N)c1S(=O)(=O)c1ccccc1
8.8	CSc1nc2ccc(C(N)=O)cn2c(=N)c1S(=O)(=O)c1ccccc1
28	CSc1nc2ccc(Cl)cn2c(=N)c1S(=O)(=O)c1ccccc1
41	CSc1nc2cc(C)ccn2c(=N)c1S(=O)(=O)c1ccccc1

IC50 [nM]	Compound
28	CSc1nc2ccc(F)cn2c(=N)c1S(=O)(=O)c1ccccc1
330	CSc1nc2c(Cc3ccccc3)cccn2c(=N)c1S(=O)(=O)c1ccccc1
12	CCOc1nc2ccccn2c(=N)c1S(=O)(=O)c1ccccc1
60	CSc1nc2c(C)cc(Cc3ccccc3)cn2c(=N)c1S(=O)(=O)c1ccccc1
21	COc1nc2ccccn2c(=N)c1S(=O)(=O)c1ccccc1
2	CCNc1nc2ccccn2c(=N)c1S(=O)(=O)c1ccccc1
80	CCc1ccn2c(=N)c(S(=O)(=O)c3ccccc3)c(SC)nc2c1
470	COC(=O)c1ccc2nc(SC)c(S(=O)(=O)c3ccccc3)c(=N)n2c1
3.4	CSc1nc2c(C)cccn2c(=N)c1S(=O)(=O)c1ccccc1
2.4	CNc1nc2ccccn2c(=N)c1S(=O)(=O)c1ccccc1
55	CSc1nc2c3ccccc3ccn2c(=N)c1S(=O)(=O)c1ccccc1
60	Cc1ccc(Nc2nc3ccc(C)cn3c(=N)c2S(=O)(=O)c2ccccc2)nc1
250	C[S+]([O-])c1nc2ccccn2c(=N)c1S(=O)(=O)c1ccccc1 (stereo unspecified)
120	C/N=c1/c(S(=O)(=O)c2ccccc2)c(SC)nc2ccccn12
420	CSc1nc2ccccn2c(=N)c1S(=O)(=O)c1ccc(OC(F)(F)F)cc1
52	CSc1nc2ccccn2c(=O)c1S(=O)(=O)c1ccccc1
